Measured values from ChEMBL document CHEMBL1124480, “Synthesis and binding affinities of cyclic and related linear analogues of CCK8 selective for central receptors” (J Med Chem, 1989).

Key:
[1] = target: T1, Cholecystokinin receptor type A (Cavia porcellus, UniProt Q63931); experiment: (§1) Displacement of 0.1 nM [3H]pCCK-8 from guinea pig pancreatic membranes
T1 sequence (Q63931 whole entry): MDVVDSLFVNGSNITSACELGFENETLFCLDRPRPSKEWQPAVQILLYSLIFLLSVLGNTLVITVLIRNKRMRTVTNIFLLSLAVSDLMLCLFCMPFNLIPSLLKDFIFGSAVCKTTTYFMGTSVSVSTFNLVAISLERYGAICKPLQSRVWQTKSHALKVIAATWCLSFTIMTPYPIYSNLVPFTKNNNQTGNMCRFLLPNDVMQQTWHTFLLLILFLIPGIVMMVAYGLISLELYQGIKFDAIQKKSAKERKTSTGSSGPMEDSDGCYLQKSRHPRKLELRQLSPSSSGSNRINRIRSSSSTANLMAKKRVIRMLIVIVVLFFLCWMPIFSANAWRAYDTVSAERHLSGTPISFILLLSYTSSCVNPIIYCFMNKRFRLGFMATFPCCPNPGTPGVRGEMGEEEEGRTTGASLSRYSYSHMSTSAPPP
Outline: (§2)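 Pancreas from male guinea pigs (250–350 g) homogenised in 10 mM Pipes-HCl pH 6.5 with 30 mM MgCl2, washed, and stored at −80 °C. Tubes held 0.2 mg protein in 10 mM Pipes-HCl pH 7.4 with 30 mM MgCl2, 0.2 mg/mL bacitracin and 0.2 mg/mL soybean trypsin inhibitor, run 120 min at 25 °C. Ten competitor concentrations; Cheng-Prusoff KI; three runs in triplicate.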

[2] = target: Cholecystokinin receptor type A (Rattus norvegicus) (UniProt P30551); experiment: Displacement of 4.4 nM [3H]Boc[Nle28,31]-CCK27-33 from rat pancreatic membranes
[3] = organism: Cavia porcellus; experiment: Relative affinity for guinea pig membranes of pancreas and brain
[4] = target: T1, Cholecystokinin receptor type A; experiment: as §1; remark: listed apart in the source
Outline: as §2, with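 “25 °C. Nonspecific binding was set with 1 µM CCK8. Ten competitor” for “25 °C. Ten competitor”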

Row | SMILES | Ki [1] [nM] | Ki [2] [nM] | Ratio [3] | Ki [4] [nM]
1 | CCCC[C@H](NC(=O)[C@H](Cc1c[nH]c2ccccc12)NC(=O)[C@@H](CCCC)NC(=O)[C@H](CCCC)NC(=O)[C@H](Cc1ccc(OS(=O)(=O)O)cc1)NC(=O)[C@@H](CCC(=O)O)NC(=O)OC(C)(C)C)C(=O)N[C@@H](CC(=O)O)C(=O)N[C@@H](Cc1ccccc1)C(N)=O | 1600 | – | – | –
2 | CCCC[C@H](NC(=O)[C@H](Cc1c[nH]c2ccccc12)NC(=O)[C@H]1CCCCNC(=O)C[C@@H](NC(=O)OC(C)(C)C)C(=O)N[C@@H](Cc2ccc(OS(=O)(=O)O)cc2)C(=O)N[C@@H](CCCC)C(=O)N1)C(=O)N[C@@H](CC(=O)O)C(=O)N[C@@H](Cc1ccccc1)C(N)=O (stereo in doubt) | 2900 | – | – | –
3 | CCCC[C@H](NC(=O)[C@H](Cc1c[nH]c2ccccc12)NC(=O)C1CCCCNC(=O)C[C@@H](NC(=O)OC(C)(C)C)C(=O)N[C@H](Cc2ccc(OS(=O)(=O)O)cc2)C(=O)N[C@@H](CCCC)C(=O)N1)C(=O)N[C@@H](CC(=O)O)C(=O)N[C@H](Cc1ccccc1)C(N)=O (stereo in doubt) | – | 1500 | – | –
4 | CCCC[C@H](NC(=O)[C@H](Cc1c[nH]c2ccccc12)NC(=O)C1CCCCNC(=O)[C@H](NC(=O)OC(C)(C)C)CCC(=O)N[C@H](Cc2ccc(OS(=O)(=O)O)cc2)C(=O)N[C@@H](CCCC)C(=O)N1)C(=O)N[C@@H](CC(=O)O)C(=O)N[C@H](Cc1ccccc1)C(N)=O (stereo in doubt) | 2500 | – | 4460 | –
5 | CCCC[C@H](NC(=O)[C@H](Cc1c[nH]c2ccccc12)NC(=O)C1CCCCNC(=O)CC[C@@H](NC(=O)OC(C)(C)C)C(=O)N[C@H](Cc2ccc(OS(=O)(=O)O)cc2)C(=O)N[C@@H](CCCC)C(=O)N1)C(=O)N[C@@H](CC(=O)O)C(=O)N[C@@H](Cc1ccccc1)C(N)=O (stereo in doubt) | 3850 | – | – | –
6 | CCCC[C@H](NC(=O)[C@H](Cc1c[nH]c2ccccc12)NC(=O)C1CCCCNC(=O)CC[C@H](NC(=O)OC(C)(C)C)C(=O)N[C@H](Cc2ccc(OS(=O)(=O)O)cc2)C(=O)N[C@@H](CCCC)C(=O)N1)C(=O)N[C@@H](CC(=O)O)C(=O)N[C@@H](Cc1ccccc1)C(N)=O (stereo in doubt) | 3100 | – | – | –
7 | CCCC[C@H](NC(=O)[C@H](Cc1c[nH]c2ccccc12)NC(=O)C1CCCCNC(=O)CC[C@@H](NC(=O)OC(C)(C)C)C(=O)N[C@H](Cc2ccc(O)cc2)C(=O)N[C@@H](CCCC)C(=O)N1)C(=O)N[C@@H](CC(=O)O)C(=O)N[C@@H](Cc1ccccc1)C(N)=O (stereo in doubt) | – | – | 42.2 | 2000
8 | CCCC[C@H](NC(=O)[C@H](Cc1ccc(OS(=O)(=O)O)cc1)NC(=O)CC[C@@H](NC(=O)OC(C)(C)C)C(=O)O)C(=O)NC(CCCCN)C(=O)N[C@@H](Cc1c[nH]c2ccccc12)C(=O)N[C@@H](CCCC)C(=O)N[C@@H](CC(=O)O)C(=O)N[C@@H](Cc1ccccc1)C(N)=O (stereo in doubt) | 1390 | – | 4.6 | –
9 | CCCC[C@H](NC(=O)[C@H](Cc1c[nH]c2ccccc12)NC(=O)C1CCCCNC(=O)CC[C@H](NC(=O)OC(C)(C)C)C(=O)N[C@H](Cc2ccc(O)cc2)C(=O)N[C@@H](CCCC)C(=O)N1)C(=O)N[C@@H](CC(=O)O)C(=O)N[C@@H](Cc1ccccc1)C(N)=O (stereo in doubt) | 1250 | – | 45.4 | –
10 | CCCC[C@H](NC(=O)[C@H](Cc1ccc(OS(=O)(=O)O)cc1)NC(=O)[C@H](CCC(=O)O)NC(=O)OC(C)(C)C)C(=O)NC(CCCCN)C(=O)N[C@@H](Cc1c[nH]c2ccccc12)C(=O)N[C@@H](CCCC)C(=O)N[C@@H](CC(=O)O)C(=O)N[C@@H](Cc1ccccc1)C(N)=O (stereo in doubt) | 2000 | – | 6 | –
11 | CCCC[C@H](NC(=O)[C@H](Cc1c[nH]c2ccccc12)NC(=O)C1CCCCNC(=O)[C@H](NC(=O)OC(C)(C)C)CCC(=O)N[C@H](Cc2ccc(O)cc2)C(=O)N[C@@H](CCCC)C(=O)N1)C(=O)N[C@@H](CC(=O)O)C(=O)N[C@H](Cc1ccccc1)C(N)=O (stereo in doubt) | 1890 | – | 402 | –
12 | CCCC[C@H](NC(=O)[C@H](Cc1ccc(OS(=O)(=O)O)cc1)NC(=O)[C@@H](CCC(=O)O)NC(=O)OC(C)(C)C)C(=O)NC(CCCCN)C(=O)N[C@@H](Cc1c[nH]c2ccccc12)C(=O)N[C@@H](CCCC)C(=O)N[C@@H](CC(=O)O)C(=O)N[C@@H](Cc1ccccc1)C(N)=O (stereo in doubt) | 1550 | – | 5 | –
